Compounds with a hit are over-represented: about 12% of the library has one in this group of screens.
WT yeast gro inh: growth inhibition of WT yeast, mitochondrial fusion screen; mitochondrial fusion phenotypic screen, WT strain; inhibition, % at 10 µM; actives 2.1% (n = 190,000); in the data active means inhibition above about 58%; tested in S. cerevisiae
ROMK primary: human ROMK K+ channel modulation, primary screen; Tet-inducible ROMK, thallium flux fluorescence; actives lie on both sides; B-score at 10 µM; actives 2% (n = 130,000); AID 1918;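 active means signal ratio slope over the read window, or its plate-corrected B-score, at least 3 SD from the plate mean, either direction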;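 further: B-score of the F/F0 ratio slope over 7 to 12 s after thallium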
Target sequence (P48048 whole entry, looked up): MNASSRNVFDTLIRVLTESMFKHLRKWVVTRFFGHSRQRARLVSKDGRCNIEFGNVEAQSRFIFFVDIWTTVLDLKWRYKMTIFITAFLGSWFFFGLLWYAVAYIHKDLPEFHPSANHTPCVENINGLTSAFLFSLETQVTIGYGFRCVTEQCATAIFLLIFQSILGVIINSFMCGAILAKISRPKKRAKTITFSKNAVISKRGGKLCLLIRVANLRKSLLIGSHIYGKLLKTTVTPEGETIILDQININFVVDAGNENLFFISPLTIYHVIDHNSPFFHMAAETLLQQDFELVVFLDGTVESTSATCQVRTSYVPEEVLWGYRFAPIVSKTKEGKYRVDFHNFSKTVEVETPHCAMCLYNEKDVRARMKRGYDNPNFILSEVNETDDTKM
KCC2 mod: modulates chloride dependent transport by human KCC2 | KCC2 cells, thallium flux FluoZin-2 fluorescence | Q9H2X9 | actives 2.2% (n = 190,000) | B-score of Tl+ flux slope (higher = more flux/activation; lower = inhibition) at 10 µM;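 active means thallium flux slope and its plate-corrected score both differing from the plate sample mean at a set confidence after two filtering rounds, in either direction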;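 further: slope of fluorescence scaled to starting intensity during 10 to 20 s after thallium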
Diaphorase act: diaphorase activation or chemical reduction counter-screen; Diaphorase/resazurin coupled assay, resorufin fluorescence, 16 min; active compounds read high; 1 = vehicle wells, 0 = NADH-free wells; activation factor at 20 µM; actives 0.005% (n = 190,000);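 active means diaphorase activity raised at least twofold by the compound at 20 µM; inactive means activation factor below 2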
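Measured by – red resorufin fluorescence at 544/590 nm excitation/emission · Test system – Clostridium kluyveri diaphorase, purified enzyme · Incubation – reaction time 16 min, room temperature · Buffer or medium – 50 mM HEPES pH 7.4 with 4.542 mM MgCl2, 0.005% Tween 20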
Diaph inh CS: inhibits diaphorase or chemically oxidizes, flagging diaphorase assay artifacts | actives 0.69% (n = 190,000) | inhibition, % at 20 µM | diaphorase resazurin-to-resorufin fluorescence, NADH, 16 min; bacterial (C. kluyveri) enzyme, not human;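 active means primary screen inhibition at 20 µM above a set limit, cut at about 50% in these data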
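System: Diaphorase enzyme from Clostridium kluyveri | Amount: Enzyme working solution with 0.14 U/mL diaphorase | Benchmarks: No-NADH positive control and DMSO neutral control | Signal: Fluorescence of resorufin formed from resazurin, Ex 544/Em 590 nm | Schedule: 16-min room-temperature incubation before reading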
L major viab: Leishmania major promastigote growth inhibition; Leishmania major promastigotes, resazurin fluorescence viability; inhibition, % at 10 µM; actives 9% (n = 200,000); AID 1063; in the data active means inhibition above about 50%;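 further: promastigotes grown with compound for 44 hours at 28 °C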
Hits are given with their value; n = inactive; x = not tested or not shown.

SMILES	WT yeast gro inh	ROMK primary	KCC2 mod	Diaphorase act	Diaph inh CS	L major viab
CC(=O)Nc1cc(C(=O)N2CCC3(CC2)OCCO3)ccc1Sc1ccc(F)cc1	n	n	n	n	n	n
CC(C)c1ccc(N2C(=O)NC(=O)/C(=C\C=C\c3ccco3)C2=O)cc1	n	n	n	n	n	67
O=C1NC(=O)N(c2ccc(Cl)cc2)C(=O)/C1=C/c1coc2ccc(O)cc2c1=O	x	-8	-4.6	x	x	x
CC(c1ccccc1F)n1cc(C(=O)Nc2ccc3nc[nH]c3c2)nn1 (stereo unspecified)	n	n	x	n	n	72
CCCC12CN3CCN(CC(C3)/C1=N\NC(=O)c1ccncc1)C2	n	n	n	n	n	n
O=C(c1cc(C(=O)NCc2ccccc2)c(=O)n(Cc2ccccc2)c1)c1cc(Br)ccc1O	n	n	n	n	n	99
CCCn1cc(CN2CCCC(C(=O)c3cccc(OC)c3)C2)c(C)n1 (stereo unspecified)	n	n	x	n	n	n
O=C(c1ccc2c(=O)n(Cc3ccc4c(c3)OCO4)c(=S)[nH]c2c1)N1CCC2(CC1)OCCO2	n	n	x	n	n	n
O=C(CNS(=O)(=O)c1ccc(Br)s1)N1CCC2(CC1)OCCO2	n	n	n	n	n	n
Cc1cccn2c(=O)c3c(nc12)N1CCC(Cc2ccccc2)CC1C1(C3)C(=O)N(C)C(=O)N(C)C1=O (stereo unspecified)	n	n	x	n	n	59
Cc1cccc(CN2CCCC(C(=O)c3cccc(OC(C)C)c3)C2)n1 (stereo unspecified)	n	n	n	x	x	60
Cc1ccc(O)c(C(=O)c2cc(C(=O)NCc3ccccc3)c(=O)n(Cc3ccccc3)c2)c1	n	x	n	n	n	78
Cn1c(O)c(C=NC2CCN(Cc3ccccc3)CC2)c(=O)[nH]c1=O	x	x	n	x	x	x
CC(C)CCOC(=O)c1c(N)n(CC2CCCO2)c2nc3ccccc3nc12 (stereo unspecified)	n	x	n	n	n	100
CC(=O)c1ccc2c(c1)C1C(Cl)C(Sc3ccccc3[N+](=O)[O-])CC1C(C(=O)O)N2 (stereo unspecified)	n	x	n	n	66	n
Nc1ccncc1Cl	n	n	n	n	n	n
O=C(c1ccccc1F)c1cn(CC(=O)N2CCCCC2)c2ccccc12	n	n	n	n	n	n
CCC(=O)OC1(c2ccccc2)CCN(C)CC1C (stereo unspecified)	n	n	n	n	n	n
O=C(C1CCN(S(=O)(=O)N2CCOCC2)CC1)N1CCC2(CC1)OCCO2	n	n	n	n	n	n
CN(C)c1ccc(CN2CC=C(c3ccc(F)cc3)CC2)cc1	n	n	n	n	n	96
CCn1cc(CN2CCCC(C(=O)c3cccc(OC)c3)C2)c(C)n1 (stereo unspecified)	n	n	n	n	n	78
Cc1ccc(CN2CCCC(C(=O)c3cccc(C(F)(F)F)c3)C2)o1 (stereo unspecified)	n	n	x	n	n	n
C(#CCN1CCCCC1)COCc1ccccc1	n	n	n	n	n	89
CCCCn1c(=O)c(C(=O)Nc2cnccn2)c(O)c2ccccc21	n	x	n	n	n	52
O=c1[nH]c(=S)n(CCC2=CCCCC2)c(O)c1/C=N/Nc1ccccc1	x	x	n	x	x	x
SMILES	WT yeast gro inh	ROMK primary	KCC2 mod	Diaphorase act	Diaph inh CS	L major viab
Cc1nn(Cc2ccccc2)c(C)c1C(=O)NCc1ccccc1	n	n	x	n	n	n
Cc1[nH]c2c(Cl)cccc2c1CCN	x	x	n	n	n	56
c1ccc(-c2ccc(-c3n(-c4ccccn4)c4ccccc4[n+]3-c3ccccn3)cc2)cc1	n	n	n	n	n	88
O=C(/C=C/c1ccccc1)c1c(O)n(CCc2ccccc2)c(=O)[nH]c1=O	n	x	n	n	n	60
Nc1c(C(=O)NCc2ccco2)c2nc3ccccc3nc2n1Cc1ccc(F)cc1	n	n	n	n	n	59
CN1CCC(N(C)c2nc(-c3ccccc3)nc3ccccc23)CC1	n	n	x	n	n	101
CCN1CCC(O)(c2ccccc2)C(C(=O)c2ccccc2)C1 (stereo unspecified)	x	x	n	x	x	80
O=C(c1cccc(C(F)(F)F)c1)C1CCCN(Cc2ccccc2O)C1 (stereo unspecified)	n	n	n	n	n	84
COCCNCCOc1ccc(C(C)(C)c2ccccc2)cc1	n	n	n	n	n	98
CN1Cc2cccnc2N(C)Cc2cc(Cl)ccc21	n	n	n	n	n	n
NC(=O)CN1CCCC1=O	n	x	n	n	n	n
CCOc1cc(CNCCc2c[nH]c3ccccc23)cc(Cl)c1OCC	86	n	n	n	n	n
OC(Cc1ccccc1)(c1ccccc1)C1CN2CCC1CC2 (stereo unspecified)	n	n	n	n	n	92
CNP(=S)(NC)OCCOc1ccc(OC)cc1	n	x	n	n	n	n
CN(C)P1(N(C)C)=Nc2c(c(N)nn2C)C(c2ccccc2)=N1	n	n	x	n	n	n
CCn1c(O)c(C(=O)CC2NCCc3ccccc32)c(=O)n(CC)c1=S (stereo unspecified)	n	n	n	n	n	n
Cc1c(C(c2ccc(Br)cc2)c2c(O)c3ccccc3oc2=O)c(=O)n(-c2ccccc2)n1C (stereo unspecified)	n	n	n	n	n	n
Cn1c(O)c(C=NC2CCCCCC2)c(=O)[nH]c1=S	n	n	n	n	n	n
COc1ccc(OCC#CCN2CCCCCC2)cc1	n	n	n	n	n	85
C/C(=N\N1CCCCCC1)c1c(O)n(C2CCCCC2)c(=O)[nH]c1=O	x	x	n	x	x	x
COc1ccc(N=C2SCCCN2C)cc1	n	n	n	n	n	n
COc1cc(CN=C(C)c2c(O)n(C3CCCCC3)c(=O)[nH]c2=O)cc(OC)c1	x	x	n	x	x	x
O=c1[nH]c(=O)n(C2CCCCCC2)c(O)c1C=NC1CCN(Cc2ccccc2)CC1	n	x	n	n	n	89
COc1ccc(C2N(c3cc(C)on3)C(=O)C3CCCN32)cc1 (stereo unspecified)	n	n	n	n	n	n
COc1cccc(C(=O)C2CCCN(Cc3cnn(C(C)C)c3)C2)c1 (stereo unspecified)	n	n	x	n	n	71
CN[C@@H]1C[C@@H](c2ccc(Cl)c(Cl)c2)c2ccccc21	n	x	n	n	72	x
CCCCc1nc(N2CCNCC2)c(C#N)c2c1CSC(C)(C)C2	n	x	n	n	n	97
O=C1NC(=O)C(=Cc2ccc(N3CCN(C(=O)c4ccccc4)CC3)c([N+](=O)[O-])c2)C(=O)N1	n	n	n	n	n	n
CC(C)CCn1c(=O)c(C(=O)Nc2ccccc2S(N)(=O)=O)c(O)c2ccccc21	n	x	6.6	n	n	100
C(#CCN1CCOCC1)COC/C=C/c1ccccc1	n	n	n	n	n	n

High-throughput results deposited in PubChem by several laboratories.
